Measured values: ChEMBL document CHEMBL4673340 (J Med Chem, 2020)
pEC50, pIC50: −log10 of the molar value. The source made the active and inactive calls. No cut-off for these calls is given here.

Key:
[1] = Drug level in C57BL/6 mouse plasma at 10 mg/kg, po after 2 hrs; format: ADME, organism-based
Summary of the method: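 C57BL/6 mice (n=3) dosed orally at 10 mg/kg in 0.5% MC. Plasma and brain are sampled at 1, 2 and 4 h. Brain is homogenized in 3 volumes of saline, then acetonitrile protein precipitation; plasma is likewise precipitated. Both are analysed by LC–MS/MS and reported as means.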

[2] = Ratio of drug level in brain to plasma of C57BL/6 mouse brain at 10 mg/kg, po after 2 hrs; format: ADME, organism-based
Summary of the method: (§1)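 C57BL/6 mice were given 10 mg/kg po in 0.5% MC and sampled at 1, 2 and 4 h. Brain was homogenized in 3 volumes of saline, and brain and plasma were protein-precipitated with acetonitrile, then measured by LC-MS/MS. Brain (ng/g) was expressed as a percentage of plasma (ng/mL). Values are means of three mice.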

[3] = Clearance in human liver microsomes; format: ADME, Microsome
[4] = test system: NCI-H209; test: Potentiation of TMZ-induced antitumor activity against human NCI-H209 cells xenografted in BALB/c nude mouse assessed as PR rate at […], po BID for 28 days and co-treated with 50 mg/kg, po QD TMZ for 5 consecutive days at start of study and again 14 days later; format: functional; conditions: time 28 day
[5] = Tmax in Beagle dog at 2 mg/kg, po by LC-MS/MS analysis; format: ADME, organism-based, Canis lupus familiaris; conditions: in vivo
Summary of the method: (§2)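 Beagle dogs, three per group. iv 1 mg/kg in 25% DMA in water; oral 2 mg/kg. Values are means of three dogs.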

[6] = Volume of distribution at steady state in Beagle dog at 1 mg/kg, iv by LC-MS/MS analysis; format: ADME, organism-based, Canis lupus familiaris; conditions: in vivo, read-out: Vdss; summary of the method: as §2
[7] = Toxicity in BALB/c nude mouse xenografted with human MDA-MB-436 cells assessed as induction of body weight loss at 1.6 to […], po BID for 28 days followed by treatment was interruption and monitored for additional 2 months; format: organism-based; conditions: in vivo, dose 1.6-3.1 mg/kg, time 28 day
[8] = AUC (0 to infinity) in ICR mouse at 1 mg/kg, iv by LC-MS/MS analysis; format: ADME, organism-based; design: route intravenous, time infinity, dose 1 mg/kg; conditions: in vivo
Summary of the method: (§3)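 Male/female unspecified ICR mice, n=3 per route. Intravenous 1 mg/kg in 5% DMA in water; oral 10 mg/kg in 0.5% MC. Plasma is processed by protein precipitation and analysed by LC–MS/MS using an acetonitrile/0.1% formic acid gradient. Values are means of the three animals.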

[9] = Half life in Sprague-Dawley rat at 2 mg/kg, iv by LC-MS/MS analysis; format: ADME, organism-based; conditions: in vivo
Summary of the method: (§4)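 Sprague-Dawley rats (n=3) get 2 mg/kg iv formulated in 38% DMA in water. Plasma is protein-precipitated and quantified by LC–MS/MS (C18, acetonitrile/0.1% formic acid gradient). Parameters are means of the three rats.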

[10] = Unbound fraction in rat plasma; format: ADME, cell-free
[11] = Cmax in ICR mouse at 10 mg/kg, po by LC-MS/MS analysis; format: ADME, organism-based; design: route oral, dose 10 mg/kg; conditions: in vivo; summary of the method: as §3
[12] = Clearance in dog liver microsomes; format: ADME, Canis lupus familiaris, Microsome; conditions: read-out: CLH
[13] = Toxicity in BALB/c nude mouse xenografted with human NCI-H209 cells assessed as drug tolerability at […], po BID for 28 days and co-treated with 50 mg/kg, po QD TMZ for 5 consecutive days at start of study and again 14 days later relative to TMZ alone; format: organism-based; conditions: in vivo, dose 0.75 mg/kg, time 28 day
[14] = Clearance in Sprague-Dawley rat at 2 mg/kg, iv by LC-MS/MS analysis; format: ADME, organism-based; conditions: in vivo; summary of the method: as §4
[15] = molecular target: Cytochrome P450 2C19 (Homo sapiens, UniProt P33261); test: Inhibition of CYP2C19 (unknown origin); format: ADME
Sequence of Cytochrome P450 2C19 (P33261 whole entry): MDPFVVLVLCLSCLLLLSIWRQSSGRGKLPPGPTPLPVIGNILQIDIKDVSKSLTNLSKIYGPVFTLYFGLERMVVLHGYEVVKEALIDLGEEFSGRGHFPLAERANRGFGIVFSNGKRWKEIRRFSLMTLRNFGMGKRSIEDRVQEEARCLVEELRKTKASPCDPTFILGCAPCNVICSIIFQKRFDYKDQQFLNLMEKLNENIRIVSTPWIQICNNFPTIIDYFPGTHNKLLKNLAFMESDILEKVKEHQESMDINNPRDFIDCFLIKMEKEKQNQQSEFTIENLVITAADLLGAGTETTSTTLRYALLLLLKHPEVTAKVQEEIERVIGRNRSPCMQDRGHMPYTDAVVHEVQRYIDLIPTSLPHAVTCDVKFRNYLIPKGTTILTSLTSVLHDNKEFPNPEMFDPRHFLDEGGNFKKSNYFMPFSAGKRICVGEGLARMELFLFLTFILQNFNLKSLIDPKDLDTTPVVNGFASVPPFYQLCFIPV

[16] = test system: SK-BR-3; test: Antiproliferation activity against human SK-BR-3 cells incubated for 7 days by CellTiter-Glo luminescent cell viability assay; format: functional, cell-based; conditions: SK-BR-3, 168 h
Summary of the method: (§5)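 Seeding density is set per line for log growth over 7 days. Cells attach 16 h, then are treated in duplicate with a 10-point dilution series for 7 days. CellTiter-Glo luminescence (ATP) is read, and viability is expressed relative to mock-treated control. EC50 is the mean of three independent experiments run in triplicate.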

[17] = Half life in Beagle dog at 1 mg/kg, iv by LC-MS/MS analysis; format: ADME, organism-based, Canis lupus familiaris; conditions: in vivo
Summary of the method: (§6)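 Three Beagle dogs; iv dose 1 mg/kg in 25% DMA in water; oral dose 2 mg/kg in 0.5% CMC-Na. Plasma drug concentrations are measured by LC–MS/MS. Values are the mean of three dogs.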

[18] = Ratio of drug level in brain to plasma of C57BL/6 mouse brain at 10 mg/kg, po after 4 hrs; format: ADME, organism-based; summary of the method: as §1
[19] = Half life in ICR mouse at 10 mg/kg, po by LC-MS/MS analysis; format: ADME, organism-based; conditions: in vivo; summary of the method: as §3
[20] = Oral bioavailability in Beagle dog at 2 mg/kg by LC-MS/MS analysis; format: ADME, organism-based, Canis lupus familiaris; conditions: in vivo; summary of the method: as §2
[21] = test system: NCI-H209; test: Potentiation of TMZ-induced antitumor activity against human NCI-H209 cells xenografted in BALB/c nude mouse assessed as tumor relapse rate at […], po BID for 28 days and co-treated with 50 mg/kg, po QD TMZ for 5 consecutive days at start of study and again 14 days later and measured after 68 days; format: functional, organism-based; conditions: time 28.0 day
[22] = molecular target: BCRP (Homo sapiens, UniProt Q9UNQ0); test: Inhibition of BCRP (unknown origin) at 30 uM; conditions: not told
Sequence of BCRP (Q9UNQ0 whole entry): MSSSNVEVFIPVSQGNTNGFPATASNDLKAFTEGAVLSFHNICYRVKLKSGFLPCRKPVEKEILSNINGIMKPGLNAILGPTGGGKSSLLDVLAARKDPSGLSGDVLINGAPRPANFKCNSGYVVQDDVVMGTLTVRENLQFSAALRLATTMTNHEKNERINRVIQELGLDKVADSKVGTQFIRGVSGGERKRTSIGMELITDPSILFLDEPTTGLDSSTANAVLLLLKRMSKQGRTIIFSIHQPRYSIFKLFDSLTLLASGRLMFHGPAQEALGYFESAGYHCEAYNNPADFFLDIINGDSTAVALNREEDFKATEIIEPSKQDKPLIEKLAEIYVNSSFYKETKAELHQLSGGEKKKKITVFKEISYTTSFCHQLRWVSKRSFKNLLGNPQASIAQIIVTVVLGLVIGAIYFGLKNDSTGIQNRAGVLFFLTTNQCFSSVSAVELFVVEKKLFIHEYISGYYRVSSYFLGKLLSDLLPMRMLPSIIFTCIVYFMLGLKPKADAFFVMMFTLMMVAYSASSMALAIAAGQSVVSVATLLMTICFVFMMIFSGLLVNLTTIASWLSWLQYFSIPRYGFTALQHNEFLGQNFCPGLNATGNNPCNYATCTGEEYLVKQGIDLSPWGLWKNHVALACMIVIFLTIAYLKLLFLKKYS

[23] = test system: NCI-H209; test: Potentiation of TMZ-induced antitumor activity against human NCI-H209 cells xenografted in BALB/c nude mouse assessed as inhibition of tumor growth at […], po BID for 28 days and co-treated with 50 mg/kg, po QD TMZ for 5 consecutive days at start of study and again 14 days later; format: functional, organism-based; conditions: time 28.0 day
[24] = molecular target: Cytochrome P450 2C9 (Homo sapiens, UniProt P11712); test: Inhibition of CYP2C9 (unknown origin); format: ADME
Sequence of Cytochrome P450 2C9 (P11712 whole entry): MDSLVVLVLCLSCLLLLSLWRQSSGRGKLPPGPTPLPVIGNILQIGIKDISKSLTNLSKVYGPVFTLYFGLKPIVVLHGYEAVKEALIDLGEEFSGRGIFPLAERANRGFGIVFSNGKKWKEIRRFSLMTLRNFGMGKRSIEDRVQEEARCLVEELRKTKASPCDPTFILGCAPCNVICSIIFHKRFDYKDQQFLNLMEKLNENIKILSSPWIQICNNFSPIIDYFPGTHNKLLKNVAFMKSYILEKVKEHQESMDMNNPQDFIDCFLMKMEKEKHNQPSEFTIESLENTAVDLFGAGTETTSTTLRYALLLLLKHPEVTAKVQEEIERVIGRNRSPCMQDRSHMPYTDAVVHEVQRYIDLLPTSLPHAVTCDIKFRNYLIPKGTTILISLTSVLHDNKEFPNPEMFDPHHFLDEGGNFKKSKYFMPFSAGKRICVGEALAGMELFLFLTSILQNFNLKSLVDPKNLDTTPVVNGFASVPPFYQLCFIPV

[25] = test system: MDA-MB-436; test: Antiproliferation activity against human MDA-MB-436 cells expressing BRCA1 mutant incubated for 7 days by CellTiter-Glo luminescent cell viability assay; format: functional, cell-based; conditions: MDA-MB-436, 168 h; summary of the method: as §5
[26] = AUC (0 to infinity) in Beagle dog at 1 mg/kg, iv by LC-MS/MS analysis; format: ADME, organism-based, Canis lupus familiaris; design: time infinity, route intravenous, dose 1 mg/kg; conditions: in vivo; summary of the method: as §6
[27] = molecular target: Cytochrome P450 1A2 (Homo sapiens, UniProt P05177); test: Inhibition of CYP1A2 (unknown origin); format: ADME
Sequence of Cytochrome P450 1A2 (P05177 whole entry): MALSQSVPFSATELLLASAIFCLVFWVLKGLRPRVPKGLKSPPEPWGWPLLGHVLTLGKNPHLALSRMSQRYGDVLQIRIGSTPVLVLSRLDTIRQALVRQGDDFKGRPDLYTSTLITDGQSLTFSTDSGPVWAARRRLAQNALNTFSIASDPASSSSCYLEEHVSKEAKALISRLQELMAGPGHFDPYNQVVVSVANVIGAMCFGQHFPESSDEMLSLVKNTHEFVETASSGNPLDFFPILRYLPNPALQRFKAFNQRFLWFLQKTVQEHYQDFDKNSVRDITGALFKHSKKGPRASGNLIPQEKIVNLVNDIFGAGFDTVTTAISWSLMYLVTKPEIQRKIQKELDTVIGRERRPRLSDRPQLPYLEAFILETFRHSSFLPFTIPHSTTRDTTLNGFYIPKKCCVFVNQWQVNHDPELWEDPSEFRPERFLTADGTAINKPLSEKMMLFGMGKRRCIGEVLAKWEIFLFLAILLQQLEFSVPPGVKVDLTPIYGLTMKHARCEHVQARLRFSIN

[28] = Volume of distribution at steady state in ICR mouse at 1 mg/kg, iv by LC-MS/MS analysis; format: ADME, organism-based; conditions: in vivo, read-out: Vdss
Summary of the method: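 Three ICR mice per arm. iv dose 1 mg/kg in 5% DMA in water; oral dose 10 mg/kg in 0.5% MC. Plasma was processed by protein precipitation, diluted with water and quantified by LC-MS/MS (C18 column, acetonitrile/0.1% formic acid gradient). Values are means of three animals.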

[29] = test system: NCI-H209; test: Antitumor activity against human NCI-H209 cells xenografted in BALB/c nude mouse assessed as inhibition of tumor growth at […], po BID for 28 days; conditions: time 28.0 day
[30] = molecular target: Poly [ADP-ribose] polymerase 2 (Homo sapiens, UniProt Q9UGN5); test: Inhibition of PARP-2 (unknown origin) pre-incubated for 30 mins before addition of activated DNA and NAD by chemiluminescent assay
Sequence of Poly [ADP-ribose] polymerase 2 (Q9UGN5 whole entry): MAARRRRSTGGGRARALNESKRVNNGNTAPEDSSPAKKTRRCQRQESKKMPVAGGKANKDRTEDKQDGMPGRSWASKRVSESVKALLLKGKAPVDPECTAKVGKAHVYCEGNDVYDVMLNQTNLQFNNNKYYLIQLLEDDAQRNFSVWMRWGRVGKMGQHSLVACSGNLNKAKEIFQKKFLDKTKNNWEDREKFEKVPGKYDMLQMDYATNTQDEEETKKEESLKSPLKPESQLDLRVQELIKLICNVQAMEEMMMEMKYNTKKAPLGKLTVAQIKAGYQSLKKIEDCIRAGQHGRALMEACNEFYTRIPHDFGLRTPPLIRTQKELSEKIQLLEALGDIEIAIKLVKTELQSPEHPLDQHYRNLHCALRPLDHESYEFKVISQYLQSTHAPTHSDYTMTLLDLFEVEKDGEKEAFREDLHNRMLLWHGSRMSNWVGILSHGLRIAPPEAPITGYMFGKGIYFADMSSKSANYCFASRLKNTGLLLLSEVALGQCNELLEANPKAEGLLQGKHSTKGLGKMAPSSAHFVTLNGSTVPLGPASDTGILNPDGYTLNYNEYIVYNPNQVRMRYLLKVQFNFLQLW

Q: Which results are given for C[C@]12CCCN1CC1=NNC(=O)c3cc(F)cc4[nH]c2c1c34 [PAMIPARIB]?
A: concentration at 2 h [1]: 1330 ng/mL; BPR [2]: 18.9%; microsomal CLint [3]: 7.9 µL/min/mg; Activity [4]: 50%; Tmax [5]: 25 min; Vd [6]: 2.09 L/kg; Activity [7]: Non-Toxic; AUC [8]: 1757 ng·h/mL; half-life [9]: 318 min; fraction unbound [10]: 0.151; Cmax [11]: 2710 ng/mL; microsomal CLint [12]: 9.5 µL/min/mg; Activity [13]: Non-Toxic; clearance [14]: 22.7 mL/min/kg; pIC50 [15]: < 5.00; pEC50 [16]: < 5.00; half-life [17]: 124 min; BPR [18]: 19.1%; half-life [19]: 190 min; bioavailability [20]: 72.6%; Activity [21]: Active; inhibition at 30 µM [22]: 43%; TGI [23]: Active; pIC50 [24]: < 5.00; pEC50 [25]: 7.97; AUC(0-inf) [26]: 1080 ng·h/mL; pIC50 [27]: < 5.00; Vd [28]: 5.65 L/kg; TGI [29]: inactive; pIC50 [30]: 9.05
